From ChEMBL document CHEMBL1687785, “ampG gene of Pseudomonas aeruginosa and its role in β-lactamase expression” (2010)
Values after ≈ are worked out from the molar mass of the structure shown.

Experiments:
Assay type in all cases: functional
Pseudomonas aeruginosa [1] = test: Antimicrobial activity against Pseudomonas aeruginosa isolate 1 obtained from cystic fibrosis patients after 16 to 20 hrs by broth microdilution method in presence of 120 uM carbonyl cyanide m-chlorophenyl-hydrazone
Procedure, shortened: (§1)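 CLSI broth microdilution in Mueller-Hinton broth with CCCP added from a 10 mM DMSO stock to 120 μM final, alongside 2-fold serial antibiotic dilutions. Inoculum from starter cultures grown to OD600 0.5. MIC is the lowest concentration preventing growth after 16-20 h at 37°C. Triplicate.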

Pseudomonas aeruginosa [2] = test: Antimicrobial activity against Pseudomonas aeruginosa isolate 1 obtained from cystic fibrosis patients after 16 to 20 hrs by broth microdilution method
Procedure, shortened: (§2)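 CLSI broth microdilution: 2-fold serial antibiotic dilutions in Mueller-Hinton broth, inoculated with about 10^4 cells per 100 μl from starter cultures grown to OD600 0.5. MIC is the lowest concentration preventing growth after 16-20 h at 37°C. Triplicate.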

Pseudomonas aeruginosa [3] = test: Antimicrobial activity against Pseudomonas aeruginosa isolate 2 obtained from cystic fibrosis patients after 16 to 20 hrs by broth microdilution method in presence of 120 uM carbonyl cyanide m-chlorophenyl-hydrazone
Procedure, shortened: (§3)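 CLSI broth microdilution in Mueller-Hinton broth with serial antibiotic dilutions. CCCP was added from a 10 mM DMSO stock to 120 μM final, then the bacterial culture was added as inoculum (about 10^4 cells from OD600 0.5 starter cultures). MIC was the lowest concentration preventing growth after 16 to 20 h at 37°C, run in triplicate.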

Pseudomonas aeruginosa [4] = test: Antimicrobial activity against Pseudomonas aeruginosa isolate 2 obtained from cystic fibrosis patients after 16 to 20 hrs by broth microdilution method
Procedure, shortened: (§4)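 CLSI broth microdilution in Mueller-Hinton broth, serial 2-fold antibiotic dilutions. Inoculum about 10^4 cells per well, taken from starter cultures grown to OD600 0.5. MIC was the lowest antibiotic concentration preventing growth after 16 to 20 h at 37°C. Each MIC was determined in triplicate.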

Pseudomonas aeruginosa [5] = test: Antimicrobial activity against Pseudomonas aeruginosa isolate 3 obtained from cystic fibrosis patients after 16 to 20 hrs by broth microdilution method in presence of 120 uM carbonyl cyanide m-chlorophenyl-hydrazone; procedure, shortened: as §3
Pseudomonas aeruginosa [6] = test: Antimicrobial activity against Pseudomonas aeruginosa isolate 3 obtained from cystic fibrosis patients after 16 to 20 hrs by broth microdilution method; procedure, shortened: as §4
Pseudomonas aeruginosa [7] = test: Antimicrobial activity against Pseudomonas aeruginosa isolate 4 obtained from cystic fibrosis patients after 16 to 20 hrs by broth microdilution method in presence of 120 uM carbonyl cyanide m-chlorophenyl-hydrazone; procedure, shortened: as §3
Pseudomonas aeruginosa [8] = test: Antimicrobial activity against Pseudomonas aeruginosa isolate 4 obtained from cystic fibrosis patients after 16 to 20 hrs by broth microdilution method; procedure, shortened: as §4
Pseudomonas aeruginosa [9] = test: Antimicrobial activity against Pseudomonas aeruginosa isolate 5 obtained from cystic fibrosis patients after 16 to 20 hrs by broth microdilution method in presence of 120 uM carbonyl cyanide m-chlorophenyl-hydrazone; procedure, shortened: as §3
Pseudomonas aeruginosa [10] = test: Antimicrobial activity against Pseudomonas aeruginosa isolate 5 obtained from cystic fibrosis patients after 16 to 20 hrs by broth microdilution method; procedure, shortened: as §4
Pseudomonas aeruginosa [11] = test: Antimicrobial activity against Pseudomonas aeruginosa isolate 6 obtained from cystic fibrosis patients after 16 to 20 hrs by broth microdilution method in presence of 120 uM carbonyl cyanide m-chlorophenyl-hydrazone; procedure, shortened: as §3
Pseudomonas aeruginosa [12] = test: Antimicrobial activity against Pseudomonas aeruginosa isolate 6 obtained from cystic fibrosis patients after 16 to 20 hrs by broth microdilution method; procedure, shortened: as §4
Pseudomonas aeruginosa [13] = test: Antimicrobial activity against Pseudomonas aeruginosa isolate 7 obtained from cystic fibrosis patients after 16 to 20 hrs by broth microdilution method in presence of 120 uM carbonyl cyanide m-chlorophenyl-hydrazone; procedure, shortened: as §3
Pseudomonas aeruginosa [14] = test: Antimicrobial activity against Pseudomonas aeruginosa isolate 7 obtained from cystic fibrosis patients after 16 to 20 hrs by broth microdilution method; procedure, shortened: as §4
Pseudomonas aeruginosa [15] = test: Antimicrobial activity against Pseudomonas aeruginosa isolate 8 obtained from cystic fibrosis patients after 16 to 20 hrs by broth microdilution method in presence of 120 uM carbonyl cyanide m-chlorophenyl-hydrazone; procedure, shortened: as §3
Pseudomonas aeruginosa [16] = test: Antimicrobial activity against Pseudomonas aeruginosa isolate 8 obtained from cystic fibrosis patients after 16 to 20 hrs by broth microdilution method; procedure, shortened: as §4
Pseudomonas aeruginosa [17] = test: Antimicrobial activity against Pseudomonas aeruginosa isolate 9 obtained from cystic fibrosis patients after 16 to 20 hrs by broth microdilution method in presence of 120 uM carbonyl cyanide m-chlorophenyl-hydrazone; procedure, shortened: as §3
Pseudomonas aeruginosa [18] = test: Antimicrobial activity against Pseudomonas aeruginosa isolate 9 obtained from cystic fibrosis patients after 16 to 20 hrs by broth microdilution method; procedure, shortened: as §4
Pseudomonas aeruginosa [19] = test: Antimicrobial activity against Pseudomonas aeruginosa isolate 10 obtained from cystic fibrosis patients after 16 to 20 hrs by broth microdilution method in presence of 120 uM carbonyl cyanide m-chlorophenyl-hydrazone; procedure, shortened: as §1
Pseudomonas aeruginosa [20] = test: Antimicrobial activity against Pseudomonas aeruginosa isolate 10 obtained from cystic fibrosis patients after 16 to 20 hrs by broth microdilution method; procedure, shortened: as §2
Pseudomonas aeruginosa [21] = test: Antimicrobial activity against Pseudomonas aeruginosa isolate 11 obtained from cystic fibrosis patients after 16 to 20 hrs by broth microdilution method in presence of 120 uM carbonyl cyanide m-chlorophenyl-hydrazone; procedure, shortened: as §1
Pseudomonas aeruginosa [22] = test: Antimicrobial activity against Pseudomonas aeruginosa isolate 11 obtained from cystic fibrosis patients after 16 to 20 hrs by broth microdilution method; procedure, shortened: as §2
Pseudomonas aeruginosa [23] = test: Antimicrobial activity against Pseudomonas aeruginosa isolate 12 obtained from cystic fibrosis patients after 16 to 20 hrs by broth microdilution method; procedure, shortened: as §2
Pseudomonas aeruginosa [24] = test: Antimicrobial activity against Pseudomonas aeruginosa isolate 12 obtained from cystic fibrosis patients after 16 to 20 hrs by broth microdilution method in presence of 120 uM carbonyl cyanide m-chlorophenyl-hydrazone; procedure, shortened: as §1
Pseudomonas aeruginosa [25] = test: Antimicrobial activity against Pseudomonas aeruginosa isolate 13 obtained from cystic fibrosis patients after 16 to 20 hrs by broth microdilution method in presence of 120 uM carbonyl cyanide m-chlorophenyl-hydrazone; procedure, shortened: as §1
Pseudomonas aeruginosa [26] = test: Antimicrobial activity against Pseudomonas aeruginosa isolate 13 obtained from cystic fibrosis patients after 16 to 20 hrs by broth microdilution method; procedure, shortened: as §2
Pseudomonas aeruginosa [27] = test: Antimicrobial activity against Pseudomonas aeruginosa isolate 14 obtained from cystic fibrosis patients after 16 to 20 hrs by broth microdilution method in presence of 120 uM carbonyl cyanide m-chlorophenyl-hydrazone; procedure, shortened: as §1
Pseudomonas aeruginosa [28] = test: Antimicrobial activity against Pseudomonas aeruginosa isolate 14 obtained from cystic fibrosis patients after 16 to 20 hrs by broth microdilution method; procedure, shortened: as §2
Pseudomonas aeruginosa [29] = test: Antimicrobial activity against Pseudomonas aeruginosa isolate 15 obtained from cystic fibrosis patients after 16 to 20 hrs by broth microdilution method in presence of 120 uM carbonyl cyanide m-chlorophenyl-hydrazone; procedure, shortened: as §1
Pseudomonas aeruginosa [30] = test: Antimicrobial activity against Pseudomonas aeruginosa isolate 15 obtained from cystic fibrosis patients after 16 to 20 hrs by broth microdilution method; procedure, shortened: as §2
Pseudomonas aeruginosa [31] = test: Antimicrobial activity against Pseudomonas aeruginosa isolate 16 obtained from cystic fibrosis patients after 16 to 20 hrs by broth microdilution method in presence of 120 uM carbonyl cyanide m-chlorophenyl-hydrazone; procedure, shortened: as §1
Pseudomonas aeruginosa [32] = test: Antimicrobial activity against Pseudomonas aeruginosa isolate 16 obtained from cystic fibrosis patients after 16 to 20 hrs by broth microdilution method; procedure, shortened: as §2
Pseudomonas aeruginosa [33] = test: Antimicrobial activity against Pseudomonas aeruginosa isolate 17 obtained from cystic fibrosis patients after 16 to 20 hrs by broth microdilution method in presence of 120 uM carbonyl cyanide m-chlorophenyl-hydrazone; procedure, shortened: as §3
Pseudomonas aeruginosa [34] = test: Antimicrobial activity against Pseudomonas aeruginosa isolate 17 obtained from cystic fibrosis patients after 16 to 20 hrs by broth microdilution method; procedure, shortened: as §4
Pseudomonas aeruginosa [35] = test: Antimicrobial activity against Pseudomonas aeruginosa isolate 18 obtained from cystic fibrosis patients after 16 to 20 hrs by broth microdilution method in presence of 120 uM carbonyl cyanide m-chlorophenyl-hydrazone; procedure, shortened: as §3
Pseudomonas aeruginosa [36] = test: Antimicrobial activity against Pseudomonas aeruginosa isolate 18 obtained from cystic fibrosis patients after 16 to 20 hrs by broth microdilution method; procedure, shortened: as §4

Row | SMILES | MIC (Pseudomonas aeruginosa [1]) | MIC (Pseudomonas aeruginosa [2]) | MIC (Pseudomonas aeruginosa [3]) | MIC (Pseudomonas aeruginosa [4]) | MIC (Pseudomonas aeruginosa [5]) | MIC (Pseudomonas aeruginosa [6]) | MIC (Pseudomonas aeruginosa [7]) | MIC (Pseudomonas aeruginosa [8]) | MIC (Pseudomonas aeruginosa [9]) | MIC (Pseudomonas aeruginosa [10]) | MIC (Pseudomonas aeruginosa [11]) | MIC (Pseudomonas aeruginosa [12]) | MIC (Pseudomonas aeruginosa [13]) | MIC (Pseudomonas aeruginosa [14]) | MIC (Pseudomonas aeruginosa [15]) | MIC (Pseudomonas aeruginosa [16]) | MIC (Pseudomonas aeruginosa [17]) | MIC (Pseudomonas aeruginosa [18]) | MIC (Pseudomonas aeruginosa [19]) | MIC (Pseudomonas aeruginosa [20]) | other results
1 | CN(C)[C@@H]1C(O)=C(C(N)=O)C(=O)[C@@]2(O)C(O)=C3C(=O)c4c(O)cccc4[C@@](C)(O)[C@H]3C[C@@H]12 [TETRACYCLINE] | 8 µg/mL | 8 µg/mL (≈ 18 µM) | 8 µg/mL | 8 µg/mL (≈ 18 µM) | 8 µg/mL | 8 µg/mL (≈ 18 µM) | 8 µg/mL | 8 µg/mL (≈ 18 µM) | 8 µg/mL | 8 µg/mL (≈ 18 µM) | 8 µg/mL | 8 µg/mL (≈ 18 µM) | 8 µg/mL | 8 µg/mL (≈ 18 µM) | 8 µg/mL | 16 µg/mL (≈ 36 µM) | 8 µg/mL | 8 µg/mL (≈ 18 µM) | 8 µg/mL | 8 µg/mL (≈ 18 µM) | MIC (Pseudomonas aeruginosa [21]): 8 µg/mL; MIC (Pseudomonas aeruginosa [22]): 8 µg/mL (≈ 18 µM); MIC (Pseudomonas aeruginosa [23]): 8 µg/mL (≈ 18 µM); MIC (Pseudomonas aeruginosa [24]): 8 µg/mL; MIC (Pseudomonas aeruginosa [25]): 8 µg/mL; MIC (Pseudomonas aeruginosa [26]): 8 µg/mL (≈ 18 µM); MIC (Pseudomonas aeruginosa [27]): 8 µg/mL; MIC (Pseudomonas aeruginosa [28]): 8 µg/mL (≈ 18 µM); MIC (Pseudomonas aeruginosa [29]): 8 µg/mL; MIC (Pseudomonas aeruginosa [30]): 8 µg/mL (≈ 18 µM); MIC (Pseudomonas aeruginosa [31]): 8 µg/mL; MIC (Pseudomonas aeruginosa [32]): 8 µg/mL (≈ 18 µM); MIC (Pseudomonas aeruginosa [33]): 8 µg/mL; MIC (Pseudomonas aeruginosa [34]): 8 µg/mL (≈ 18 µM); MIC (Pseudomonas aeruginosa [35]): 8 µg/mL; MIC (Pseudomonas aeruginosa [36]): 16 µg/mL (≈ 36 µM)
2 | O=C(N[C@H](CO)[C@H](O)c1ccc([N+](=O)[O-])cc1)C(Cl)Cl [CHLORAMPHENICOL] | 64 µg/mL | 256 µg/mL (≈ 792 µM) | 256 µg/mL | 256 µg/mL (≈ 792 µM) | 64 µg/mL | 256 µg/mL (≈ 792 µM) | 32 µg/mL | 32 µg/mL (≈ 99 µM) | 32 µg/mL | 32 µg/mL (≈ 99 µM) | 8 µg/mL | 8 µg/mL (≈ 24.8 µM) | 8 µg/mL | 8 µg/mL (≈ 24.8 µM) | 32 µg/mL | 32 µg/mL (≈ 99 µM) | 16 µg/mL | 16 µg/mL (≈ 49.5 µM) | 8 µg/mL | 32 µg/mL (≈ 99 µM) | MIC (Pseudomonas aeruginosa [21]): 32 µg/mL; MIC (Pseudomonas aeruginosa [22]): 32 µg/mL (≈ 99 µM); MIC (Pseudomonas aeruginosa [23]): 8 µg/mL (≈ 24.8 µM); MIC (Pseudomonas aeruginosa [24]): 8 µg/mL; MIC (Pseudomonas aeruginosa [25]): 8 µg/mL; MIC (Pseudomonas aeruginosa [26]): 32 µg/mL (≈ 99 µM); MIC (Pseudomonas aeruginosa [27]): 8 µg/mL; MIC (Pseudomonas aeruginosa [28]): 16 µg/mL (≈ 49.5 µM); MIC (Pseudomonas aeruginosa [29]): 8 µg/mL; MIC (Pseudomonas aeruginosa [30]): 8 µg/mL (≈ 24.8 µM); MIC (Pseudomonas aeruginosa [31]): 8 µg/mL; MIC (Pseudomonas aeruginosa [32]): 8 µg/mL (≈ 24.8 µM); MIC (Pseudomonas aeruginosa [33]): 8 µg/mL; MIC (Pseudomonas aeruginosa [34]): 8 µg/mL (≈ 24.8 µM); MIC (Pseudomonas aeruginosa [35]): 32 µg/mL; MIC (Pseudomonas aeruginosa [36]): 32 µg/mL (≈ 99 µM)
